Results as given in ChEMBL document CHEMBL1149903, “Synthesis and biological evaluation of thiobenzanilides as anticancer agents” (Bioorg Med Chem, 2008).
Calls of active or inactive are those of the source. No cut-off for these calls is given here.

Columns and labels:
[1] = Cytotoxicity against human 293T cells at 10 uM by MTS assay; type: cell-based, HEK-293T; conditions: read-out: Survival
In short: (§1)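 MTS proliferation assay. Cells were seeded at 2500 cells/well and incubated overnight, then exposed to compound at 10 µM for 24 h. MTS tetrazolium premixed with phenazine ethosulfate was then added and incubated 1–2 h at 37 °C. Absorbance was read at 490 nm against a 690 nm reference. Value reported is survival as % of control.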

A-375 [2] = assay: Induction of apoptosis in human A375 cells assessed as annexin V-FITC cells at 10 uM after 24 hrs by annexin V-FITC and PI staining; type: functional
In short: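 After 24 h at 10 µM, 10⁶ A375 cells per sample were stained with annexin V-FITC and PI at the same time and analysed by flow cytometry. Annexin V⁺/PI⁻ cells were scored as early apoptotic and annexin V⁺/PI⁺ cells as necrotic.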

A-375 [3] = assay: Induction of apoptosis in human A375 cells assessed as caspase 3 activation at 10 uM after 24 hrs by Western blot analysis relative to control; type: functional, cell-based
In short: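 Lysates of A375 cells exposed 24 h to 10 µM agent; 40 µg protein per lane run on 10% SDS-PAGE and transferred to PVDF. Blocked in 5% skim milk in PBS-T, then probed with rabbit polyclonal anti-caspase-3 (p20 active form), with actin as loading control. HRP secondary and chemiluminescence detection; band amounts quantified by densitometry.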

A-375 [4] = assay: Cell cycle arrest in human A375 cells assessed as accumulation at S phase at 10 uM after 24 hrs by flow cytometry; type: functional
In short: (§2)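 A375 cells exposed 24 h to 10 µM agent, DMSO control. Harvested by trypsinization, washed in PBS, fixed in ice-cold 70% ethanol 30 min. RNase A 1 mg/mL (with trisodium citrate) at 37 °C 30 min. Stained with PI/citrate/Triton X-100 DNA solution 30 min at room temperature in the dark. DNA content of 10,000 events read by flow cytometry; phase percentages calculated.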

A-375 [5] = assay: Induction of apoptosis in human A375 cells assessed as increase in intracellular H2O2 release at 10 uM after 4 hrs in presence of catalase
A-375 [6] = assay: Effect on intracellular ATP content in human A375 cells at 10 uM after 24 hrs by firefly luciferase luminescence relative to control; type: functional
In short: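 Intracellular ATP measured by firefly luciferin–luciferase bioluminescence (ATPlite kit). A375 cells treated 24 h with 10 µM agent, then lysed; debris removed by centrifugation and supernatant assayed. Relative ATP expressed as percentage of the 0 µM level.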

A-375 [7] = assay: Induction of apoptosis in human A375 cells assessed as increase in intracellular H2O2 release at 10 uM after 4 hrs
A-375 [8] = assay: Cytotoxicity against human A375 cells at 10 uM by MTS assay; type: functional; conditions: read-out: Survival; in short: as §1
A-375 [9] = assay: Cell cycle arrest in human A375 cells assessed as accumulation at G2/M phase at 10 uM after 24 hrs by flow cytometry; type: functional; in short: as §2
K562 = assay: Cytotoxicity against human K562 cells at 10 uM by MTS assay; type: functional; conditions: read-out: Survival; in short: as §1
A-375 [10] = assay: Cell cycle arrest in human A375 cells assessed as accumulation at G1 phase at 10 uM after 24 hrs by flow cytometry; type: functional; in short: as §2
A-375 [11] = assay: Induction of apoptosis in human A375 cells assessed as disruption of mitochondrial membrane potential at 10 uM after 24 hrs of labeling with rhodamine 123-dye by flow cytometry; type: functional, cell-based
In short: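 Exponentially growing A375 cells treated 24 h at 10 µM, then trypsinized and pelleted. Resuspended in rhodamine 123 (10 µg/mL) for 30 min at room temperature, washed twice in PBS and read at once by flow cytometry (FL-1, 530/30 nm band pass).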

Compound	viability at 10 µM [1] [%]	Activity (A-375 [2]) [%]	Activity (A-375 [3])	Activity (A-375 [4]) [%]	Activity (A-375 [5])	Activity (A-375 [6]) [%]	Activity (A-375 [7])	viability at 10 µM (A-375 [8]) [%]	Activity (A-375 [9]) [%]	viability at 10 µM (K562) [%]	Activity (A-375 [10]) [%]	Activity (A-375 [11])
O=[N+]([O-])c1ccc(C(=S)Nc2ccc(Br)cc2)cc1	48.4	7.5	Active	12.7	inactive	66.1	Active	43	29	42.9	58.4	Active
O=[N+]([O-])c1ccc(NC(=S)c2ccc([N+](=O)[O-])cc2)cc1	44	16.3	Active	11.3	inactive	83.6	Active	39.1	28.9	47.9	59.9	Active
O=C(Nc1ccc(Br)cc1)c1ccc([N+](=O)[O-])cc1	86.9	–	–	–	–	–	–	81.1	–	89.1	–	–
O=[N+]([O-])c1ccc(C(=S)Nc2ccc(C(F)(F)F)cc2)cc1	41.2	33	Active	17.1	inactive	63.1	Active	36.2	27.6	41.4	55.4	Active
O=C(Nc1ccc(C(F)(F)F)cc1)c1ccc([N+](=O)[O-])cc1	87.7	–	–	–	–	–	–	87.2	–	81.3	–	–
O=C(Nc1ccc([N+](=O)[O-])cc1)c1ccc([N+](=O)[O-])cc1	85.2	–	–	–	–	–	–	70.5	–	71.3	–	–
